Measured values from ChEMBL document CHEMBL3098105, “7,7'-Diazaindirubin--a small molecule inhibitor of casein kinase 2 in vitro and in cells” (Bioorg Med Chem, 2014).

Experiments:
[1] = tested on: SNB-19; test: Antiproliferative activity against human SNB19 cells after 3 days by sulforhodamine B assay; format: functional; conditions: SNB-19, 72 h
[2] = target: Casein kinase I isoform gamma-1 (Homo sapiens) (UniProt Q9HCP0); test: Inhibition of human CK1gamma1 assessed as residual activity at 1 uM relative to control
Sequence of Casein kinase I isoform gamma-1 (Homo sapiens) (Q9HCP0 whole entry, looked up, canonical isoform): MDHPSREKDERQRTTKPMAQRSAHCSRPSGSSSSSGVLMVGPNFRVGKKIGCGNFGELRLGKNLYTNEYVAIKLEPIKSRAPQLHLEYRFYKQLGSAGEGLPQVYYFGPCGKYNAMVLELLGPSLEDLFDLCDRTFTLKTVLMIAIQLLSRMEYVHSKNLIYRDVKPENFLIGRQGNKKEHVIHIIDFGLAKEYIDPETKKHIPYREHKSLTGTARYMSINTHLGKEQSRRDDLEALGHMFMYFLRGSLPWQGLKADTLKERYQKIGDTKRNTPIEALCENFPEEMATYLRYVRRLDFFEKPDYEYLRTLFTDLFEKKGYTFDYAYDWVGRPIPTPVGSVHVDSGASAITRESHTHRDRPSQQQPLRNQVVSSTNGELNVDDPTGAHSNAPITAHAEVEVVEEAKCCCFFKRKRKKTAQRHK

[3] = target: Dual specificity protein kinase CLK2 (Homo sapiens) (UniProt P49760); test: Inhibition of human CLK2 assessed as residual activity at 1 uM relative to control
Sequence of Dual specificity protein kinase CLK2 (Homo sapiens) (P49760 whole entry, looked up): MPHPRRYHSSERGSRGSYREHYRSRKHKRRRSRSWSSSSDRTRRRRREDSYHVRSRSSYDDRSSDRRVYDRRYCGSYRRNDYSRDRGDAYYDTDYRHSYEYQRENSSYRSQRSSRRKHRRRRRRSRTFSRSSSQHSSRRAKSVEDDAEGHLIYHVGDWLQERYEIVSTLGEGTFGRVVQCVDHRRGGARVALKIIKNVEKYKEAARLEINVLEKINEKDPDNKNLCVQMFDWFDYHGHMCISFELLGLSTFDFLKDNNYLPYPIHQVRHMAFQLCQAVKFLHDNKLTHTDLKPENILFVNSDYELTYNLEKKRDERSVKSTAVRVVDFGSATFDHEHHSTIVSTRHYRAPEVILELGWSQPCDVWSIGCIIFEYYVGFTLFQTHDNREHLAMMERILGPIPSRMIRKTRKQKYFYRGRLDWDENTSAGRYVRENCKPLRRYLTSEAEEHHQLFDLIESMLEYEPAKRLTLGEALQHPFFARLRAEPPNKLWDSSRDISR

[4] = tested on: MCF7; test: Cell cycle arrest in human MCF7 cells assessed as accumulation at G2/M phase at 0.5 uM after 24 hrs using propidium iodide staining by FACS analysis (reference value: 22.13%); format: functional
[5] = target: Discoidin domain-containing receptor 2 (Homo sapiens) (UniProt Q16832); test: Inhibition of human DDR2 assessed as residual activity at 1 uM relative to control
Sequence of Discoidin domain-containing receptor 2 (Homo sapiens) (Q16832 whole entry, the tested form may be a part): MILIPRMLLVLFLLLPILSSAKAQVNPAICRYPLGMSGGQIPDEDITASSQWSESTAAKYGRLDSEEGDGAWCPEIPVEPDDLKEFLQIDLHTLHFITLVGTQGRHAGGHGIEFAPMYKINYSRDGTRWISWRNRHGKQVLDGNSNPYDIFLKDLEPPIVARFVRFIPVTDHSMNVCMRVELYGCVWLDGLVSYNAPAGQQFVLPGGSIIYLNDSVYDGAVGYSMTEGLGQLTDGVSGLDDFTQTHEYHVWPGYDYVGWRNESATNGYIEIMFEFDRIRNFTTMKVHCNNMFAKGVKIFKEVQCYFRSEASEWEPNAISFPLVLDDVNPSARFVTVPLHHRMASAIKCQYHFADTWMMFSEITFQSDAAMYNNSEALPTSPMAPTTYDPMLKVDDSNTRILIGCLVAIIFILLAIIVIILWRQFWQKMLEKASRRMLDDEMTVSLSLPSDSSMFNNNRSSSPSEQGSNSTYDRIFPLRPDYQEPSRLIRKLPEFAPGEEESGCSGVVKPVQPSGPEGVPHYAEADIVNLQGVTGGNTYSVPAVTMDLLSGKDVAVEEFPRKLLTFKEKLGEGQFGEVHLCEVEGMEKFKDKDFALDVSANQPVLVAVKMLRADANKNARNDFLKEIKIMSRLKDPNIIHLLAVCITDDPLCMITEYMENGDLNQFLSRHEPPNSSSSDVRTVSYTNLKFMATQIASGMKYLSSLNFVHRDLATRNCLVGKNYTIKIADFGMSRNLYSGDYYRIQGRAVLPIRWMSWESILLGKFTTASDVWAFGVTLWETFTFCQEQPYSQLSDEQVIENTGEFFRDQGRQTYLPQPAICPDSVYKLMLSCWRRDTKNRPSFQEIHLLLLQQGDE

[6] = target: High affinity nerve growth factor receptor (Homo sapiens) (UniProt P04629); test: Inhibition of human TrkA assessed as residual activity at 1 uM relative to control
Sequence of High affinity nerve growth factor receptor (Homo sapiens) (P04629 33-796 limits assumed): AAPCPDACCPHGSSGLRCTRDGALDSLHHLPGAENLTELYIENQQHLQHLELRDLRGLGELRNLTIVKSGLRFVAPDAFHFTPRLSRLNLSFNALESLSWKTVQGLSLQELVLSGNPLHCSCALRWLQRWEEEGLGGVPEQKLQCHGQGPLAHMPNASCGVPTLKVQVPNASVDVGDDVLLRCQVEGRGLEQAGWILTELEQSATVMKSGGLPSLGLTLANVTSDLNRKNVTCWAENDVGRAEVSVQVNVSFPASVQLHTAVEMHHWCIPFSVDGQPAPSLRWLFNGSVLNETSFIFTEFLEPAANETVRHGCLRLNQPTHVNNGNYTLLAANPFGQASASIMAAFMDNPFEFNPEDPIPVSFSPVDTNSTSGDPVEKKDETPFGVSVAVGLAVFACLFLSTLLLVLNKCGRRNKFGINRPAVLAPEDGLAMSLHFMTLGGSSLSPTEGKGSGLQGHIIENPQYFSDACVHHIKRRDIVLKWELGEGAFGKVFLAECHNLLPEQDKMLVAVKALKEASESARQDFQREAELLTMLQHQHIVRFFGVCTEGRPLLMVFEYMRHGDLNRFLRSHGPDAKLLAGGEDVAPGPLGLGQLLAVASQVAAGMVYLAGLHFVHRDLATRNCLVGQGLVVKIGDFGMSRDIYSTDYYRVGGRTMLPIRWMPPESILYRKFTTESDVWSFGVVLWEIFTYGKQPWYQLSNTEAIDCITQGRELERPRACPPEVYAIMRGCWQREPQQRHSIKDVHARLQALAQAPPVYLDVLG

[7] = target: Tyrosine-protein kinase JAK2 (Homo sapiens) (UniProt O60674); test: Inhibition of human JAK2 assessed as residual activity at 1 uM relative to control
[8] = target: Tyrosine-protein kinase ABL2 (Homo sapiens) (UniProt P42684); test: Inhibition of human Arg assessed as residual activity at 1 uM relative to control
[9] = target: Serine/threonine-protein kinase Sgk2 (Homo sapiens) (UniProt Q9HBY8); test: Inhibition of human SGK2 assessed as residual activity at 1 uM relative to control
Sequence of Serine/threonine-protein kinase Sgk2 (Homo sapiens) (Q9HBY8 whole entry): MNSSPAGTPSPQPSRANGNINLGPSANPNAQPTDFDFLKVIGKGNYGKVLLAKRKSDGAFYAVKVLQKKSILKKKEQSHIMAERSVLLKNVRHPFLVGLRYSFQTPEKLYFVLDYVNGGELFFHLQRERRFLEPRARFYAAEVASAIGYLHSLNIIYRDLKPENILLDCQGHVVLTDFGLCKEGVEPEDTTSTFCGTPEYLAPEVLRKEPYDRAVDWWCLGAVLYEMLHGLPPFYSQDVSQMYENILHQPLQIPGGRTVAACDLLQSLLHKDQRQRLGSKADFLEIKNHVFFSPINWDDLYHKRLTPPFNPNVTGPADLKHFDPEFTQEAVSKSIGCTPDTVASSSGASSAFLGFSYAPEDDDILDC

[10] = tested on: MCF7; test: Cell cycle arrest in human MCF7 cells assessed as accumulation at G2/M phase at 0.25 uM after 24 hrs using propidium iodide staining by FACS analysis (reference value: 22.13%); format: functional
[11] = tested on: SK-MEL-2; test: Antiproliferative activity against human SK-MEL-2 cells after 3 days by sulforhodamine B assay; format: functional; conditions: SK-MEL-2, 72 h
In short: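 Tested in the NCI 60 cell line panel. GI50 is the concentration giving 50% inhibition of cell growth, and values are the mean of two series of tests.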

[12] = target: Ephrin type-A receptor 2 (Homo sapiens) (UniProt P29317); test: Inhibition of human EphA2 assessed as residual activity at 1 uM relative to control
[13] = organism: Homo sapiens; test: Inhibition of human PKA assessed as residual activity at 1 uM relative to control
[14] = target: Cyclin-dependent kinase 1/cyclin B1 (Homo sapiens) (UniProt P06493+P14635); test: Inhibition of CDK1/CycB1 (unknown origin) assessed as residual activity at 1 uM relative to control; format: protein-complex assay
Sequence of Cyclin-dependent kinase 1/cyclin B1 (Homo sapiens) (P06493 whole entry, looked up): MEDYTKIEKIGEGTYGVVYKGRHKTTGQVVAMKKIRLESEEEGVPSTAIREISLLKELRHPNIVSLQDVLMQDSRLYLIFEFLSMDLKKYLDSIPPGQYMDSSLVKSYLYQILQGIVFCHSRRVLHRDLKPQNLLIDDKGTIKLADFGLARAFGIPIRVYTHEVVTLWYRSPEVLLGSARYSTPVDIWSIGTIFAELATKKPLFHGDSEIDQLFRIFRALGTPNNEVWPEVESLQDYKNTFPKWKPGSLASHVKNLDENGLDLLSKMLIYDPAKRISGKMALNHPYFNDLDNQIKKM
Sequence of Cyclin-dependent kinase 1/cyclin B1 (Homo sapiens) (P14635 whole entry, looked up): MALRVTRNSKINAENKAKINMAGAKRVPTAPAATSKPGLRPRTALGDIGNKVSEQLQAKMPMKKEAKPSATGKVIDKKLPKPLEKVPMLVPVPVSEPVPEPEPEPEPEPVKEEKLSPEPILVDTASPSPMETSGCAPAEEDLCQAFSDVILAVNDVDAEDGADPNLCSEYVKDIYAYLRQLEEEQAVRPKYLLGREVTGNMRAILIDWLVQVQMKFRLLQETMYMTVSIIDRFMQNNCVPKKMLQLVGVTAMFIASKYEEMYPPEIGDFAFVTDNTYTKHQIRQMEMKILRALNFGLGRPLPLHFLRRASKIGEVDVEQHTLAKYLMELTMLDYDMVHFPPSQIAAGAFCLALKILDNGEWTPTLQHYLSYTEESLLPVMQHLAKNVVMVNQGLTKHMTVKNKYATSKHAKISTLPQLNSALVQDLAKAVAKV

[15] = target: Fibroblast growth factor receptor 1 (Homo sapiens) (UniProt P11362); test: Inhibition of FGF-R1 (unknown origin) assessed as residual activity at 10 uM relative to control
[16] = target: Serine/threonine-protein kinase 10 (Homo sapiens) (UniProt O94804); test: Inhibition of human LOK assessed as residual activity at 1 uM relative to control
[17] = target: Insulin-like growth factor 1 receptor (Homo sapiens) (UniProt P08069); test: Inhibition of IGF1-R (unknown origin) assessed as residual activity at 10 uM relative to control
[18] = target: Platelet-derived growth factor receptor alpha (Homo sapiens) (UniProt P16234); test: Inhibition of PDGFR-alpha (unknown origin) assessed as residual activity at 10 uM relative to control
Sequence of Platelet-derived growth factor receptor alpha (Homo sapiens) (P16234 whole entry): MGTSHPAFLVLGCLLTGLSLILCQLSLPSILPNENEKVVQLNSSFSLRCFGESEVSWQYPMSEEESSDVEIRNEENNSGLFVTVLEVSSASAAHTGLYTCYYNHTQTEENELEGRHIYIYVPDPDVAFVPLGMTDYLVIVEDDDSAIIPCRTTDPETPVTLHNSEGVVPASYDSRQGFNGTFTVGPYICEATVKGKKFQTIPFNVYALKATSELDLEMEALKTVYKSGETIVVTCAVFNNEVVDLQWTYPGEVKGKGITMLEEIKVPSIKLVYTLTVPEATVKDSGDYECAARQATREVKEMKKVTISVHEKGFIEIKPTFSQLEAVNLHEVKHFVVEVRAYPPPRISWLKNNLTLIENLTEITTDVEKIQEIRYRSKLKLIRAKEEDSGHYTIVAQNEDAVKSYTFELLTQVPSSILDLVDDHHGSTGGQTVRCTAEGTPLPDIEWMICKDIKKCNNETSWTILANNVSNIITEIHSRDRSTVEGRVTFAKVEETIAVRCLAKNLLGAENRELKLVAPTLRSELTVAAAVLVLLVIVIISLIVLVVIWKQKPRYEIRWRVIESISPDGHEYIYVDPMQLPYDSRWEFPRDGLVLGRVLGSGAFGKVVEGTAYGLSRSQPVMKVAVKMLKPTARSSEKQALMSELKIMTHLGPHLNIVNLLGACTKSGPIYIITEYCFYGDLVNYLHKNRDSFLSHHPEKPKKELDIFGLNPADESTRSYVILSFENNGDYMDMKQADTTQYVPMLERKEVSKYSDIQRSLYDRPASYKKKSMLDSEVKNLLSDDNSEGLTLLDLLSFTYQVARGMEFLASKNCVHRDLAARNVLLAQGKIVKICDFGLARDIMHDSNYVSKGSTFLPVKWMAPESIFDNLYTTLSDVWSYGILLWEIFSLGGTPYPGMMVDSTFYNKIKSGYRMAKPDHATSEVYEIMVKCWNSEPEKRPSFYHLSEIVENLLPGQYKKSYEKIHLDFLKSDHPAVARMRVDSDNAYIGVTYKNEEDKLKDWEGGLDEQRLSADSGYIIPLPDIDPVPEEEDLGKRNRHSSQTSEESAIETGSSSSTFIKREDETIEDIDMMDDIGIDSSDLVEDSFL

[19] = tested on: T47D; test: Antiproliferative activity against human T47D cells after 3 days by sulforhodamine B assay; format: functional; conditions: 72 h
[20] = target: T1, Aurora kinase A (Homo sapiens) (UniProt O14965); test: Inhibition of Aurora-A (unknown origin) assessed as residual activity at 10 uM relative to control
T1 sequence (whole entry): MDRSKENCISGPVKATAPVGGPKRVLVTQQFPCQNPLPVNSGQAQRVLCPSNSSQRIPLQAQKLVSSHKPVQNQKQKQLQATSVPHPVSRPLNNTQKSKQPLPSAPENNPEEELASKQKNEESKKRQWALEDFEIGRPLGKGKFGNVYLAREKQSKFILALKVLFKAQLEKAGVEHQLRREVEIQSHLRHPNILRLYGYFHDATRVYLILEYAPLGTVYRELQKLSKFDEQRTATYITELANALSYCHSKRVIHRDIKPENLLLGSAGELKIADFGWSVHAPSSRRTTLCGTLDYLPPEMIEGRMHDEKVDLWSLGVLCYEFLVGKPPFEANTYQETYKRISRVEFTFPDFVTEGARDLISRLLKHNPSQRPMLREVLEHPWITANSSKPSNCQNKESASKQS

[21] = target: Protein kinase C gamma type (Homo sapiens) (UniProt P05129); test: Inhibition of human PKCgamma assessed as residual activity at 1 uM relative to control
[22] = target: T2, Muscle, skeletal receptor tyrosine-protein kinase (Homo sapiens) (UniProt O15146); test: Inhibition of MUSK (unknown origin) assessed as residual activity at 1 uM relative to control
T2 sequence (whole entry): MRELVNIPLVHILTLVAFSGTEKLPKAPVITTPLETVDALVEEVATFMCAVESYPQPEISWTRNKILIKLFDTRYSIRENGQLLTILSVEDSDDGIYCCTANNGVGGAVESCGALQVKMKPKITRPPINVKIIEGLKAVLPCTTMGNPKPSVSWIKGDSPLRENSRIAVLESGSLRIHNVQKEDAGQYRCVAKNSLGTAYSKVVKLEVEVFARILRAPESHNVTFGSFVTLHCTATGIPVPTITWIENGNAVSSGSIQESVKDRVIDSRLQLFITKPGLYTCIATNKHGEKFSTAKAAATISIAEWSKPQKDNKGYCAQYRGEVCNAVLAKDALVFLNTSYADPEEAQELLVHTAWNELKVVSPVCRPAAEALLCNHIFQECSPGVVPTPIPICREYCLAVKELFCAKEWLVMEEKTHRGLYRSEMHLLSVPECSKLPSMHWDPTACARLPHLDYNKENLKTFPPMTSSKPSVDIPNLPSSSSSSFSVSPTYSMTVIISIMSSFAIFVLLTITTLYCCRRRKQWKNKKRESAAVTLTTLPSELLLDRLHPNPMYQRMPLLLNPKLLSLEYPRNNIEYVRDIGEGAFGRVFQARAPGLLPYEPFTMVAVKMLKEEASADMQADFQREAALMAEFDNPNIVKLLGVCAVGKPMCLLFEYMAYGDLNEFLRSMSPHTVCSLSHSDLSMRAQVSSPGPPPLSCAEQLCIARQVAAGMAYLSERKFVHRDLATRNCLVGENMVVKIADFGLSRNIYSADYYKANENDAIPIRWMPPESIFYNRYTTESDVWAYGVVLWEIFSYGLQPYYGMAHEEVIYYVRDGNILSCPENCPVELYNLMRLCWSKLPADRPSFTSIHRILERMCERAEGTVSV

[23] = target: Mast/stem cell growth factor receptor Kit (Homo sapiens) (UniProt P10721); test: Inhibition of KIT (unknown origin) assessed as residual activity at 1 uM relative to control

Activity [2]: 104% | Activity [3]: 81% | Activity [5]: 119% | Activity [6]: 127% | Activity [7]: 91% | Activity [8]: 98% | Activity [9]: 127% | GI50 [11]: 1710 nM | Activity [12]: 122% | Activity [13]: 91% | Activity [14]: 70% | Activity [15]: 81% | Activity [16]: 93% | Activity [17]: 94% | Activity [18]: 88% | GI50 [19]: 1770 nM | Activity [20]: 61% | Activity [21]: 114% | Activity [22]: 95% | Activity [23]: 108%
Structure (SMILES): O=C1Nc2ncccc2/C1=C1/Nc2ncccc2C1=O
GI50 [1]: 517 nM | Activity [4]: 21.21% | Activity [10]: 21.66%
